Test results as given in ChEMBL document CHEMBL4725343, “Medicinal Chemistry Optimization of a Diaminopurine Chemotype: Toward a Lead for Trypanosoma brucei Inhibitors” (J Med Chem, 2020).

Tests used:
[1] = Distribution coefficient between octanol and aqueous buffer, logD of the compound in pH 7.4 buffer by UPLC-MS-based shake flask method; assay type: physicochemical; conditions: octanol/water
[2] = Cmax in NMRI mouse at 10 mg/kg, ip measured up to […]rs on day 1 by LC-MS/MS analysis; assay type: ADME, organism-based; parameters: route intraperitoneal, dose 10 mg/kg; conditions: in vivo
Procedure, shortened: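 Female NMRI mice, uninfected (n=3), received a single ip dose of 10 mg/kg at 10 mL/kg, in 1% DMSO/99% of 20% (w/v) SBEβ-CD in water. Tail-vein blood was collected into K2EDTA at 0.0833 to 24 h and diluted with an equal volume of water. Samples underwent liquid–liquid extraction with nifedipine as internal standard, followed by LC-MS/MS.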

[3] = Apparent permeability across apical to basolateral side in human Caco2 cells assessed as drug recovery after 2 hrs; assay type: ADME, cell-based; conditions: caco-2, 2 h
[4] = AUC in ABT-treated NMRI mouse at 30 mg/kg, ip measured up to 6 hrs on day 1 by LC-MS/MS analysis; assay type: ADME, organism-based; parameters: route intraperitoneal, dose 30 mg/kg/day, time <=6; conditions: in vivo
Procedure, shortened: (§1)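 Uninfected female NMRI mice (n=3), oral 1-aminobenzotriazole 50 mg/kg/day 1 h before each ip dose of 30 mg/kg/day (0.2 mL; vehicle 4% DMSO, 20% Captisol). Blood sampled at 0.5, 2, 4 and 6 h on day 1. Samples processed by liquid–liquid extraction with nifedipine internal standard, then LC-MS/MS.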

[5] = Tmax in ABT-treated NMRI mouse at 30 mg/kg, ip measured up to 6 hrs on day 1 by LC-MS/MS analysis; assay type: ADME, organism-based; conditions: in vivo, dose 30 mg/kg/day
Procedure, shortened: (§2)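 Female NMRI mice, infected with STIB795 or uninfected, pretreated with ABT 50 mg/kg po 1 h before 30 mg/kg ip. Vehicle 4% DMSO, 20% Captisol. Tail blood taken at 0.5, 2, 4 and 6 h on day 1 and diluted with water. Liquid–liquid extraction with nifedipine internal standard, then LC-MS/MS.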

[6] = Apparent permeability across basolateral to apical side in human Caco2 cells after 2 hrs; assay type: ADME, cell-based; conditions: caco-2, 2 h
[7] = AUC in ABT-treated NMRI mouse infected with Trypanosoma brucei brucei STIB795 at 30 mg/kg, ip measured up to 6 hrs on day 1 by LC-MS/MS analysis; assay type: ADME, organism-based; parameters: route intraperitoneal, dose 30 mg/kg/day, time <=6; conditions: in vivo
Procedure, shortened: (§3)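 Female NMRI mice infected ip with 10^4 bloodstream T. b. brucei STIB795 in TDB glucose. Dosing began day 3 after infection with parasitemia confirmed (n=3): oral ABT 50 mg/kg 1 h before ip 30 mg/kg (0.2 mL; 4% DMSO, 20% Captisol). Blood taken at 0.5, 2, 4, 6 h on day 1, extracted with nifedipine internal standard, LC-MS/MS.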

[8] = Tmax in ABT-treated NMRI mouse infected with Trypanosoma brucei brucei STIB795 at 30 mg/kg, ip measured up to 6 hrs on day 1 by LC-MS/MS analysis; assay type: ADME, organism-based; conditions: in vivo, dose 30 mg/kg/day; procedure, shortened: as §2
[9] = Cmax in ABT-treated NMRI mouse at 30 mg/kg, ip measured up to 6 hrs on day 1 by LC-MS/MS analysis; assay type: ADME, organism-based; parameters: route intraperitoneal, dose 30 mg/kg/day, time <=6; conditions: in vivo
Procedure, shortened: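 Female NMRI mice, uninfected (n=3), were given ABT 50 mg/kg/day 1 h before each ip dose of 30 mg/kg/day, in a vehicle of 4% DMSO and 20% Captisol, as a 0.2 mL injection. Blood was sampled at 0.5, 2, 4 and 6 h on day 1. Samples underwent liquid–liquid extraction with nifedipine as internal standard, followed by LC-MS/MS.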

[10] = AUC in NMRI mouse at 10 mg/kg, ip measured up to 6 hrs on day 1 by LC-MS/MS analysis; assay type: ADME, organism-based; parameters: route intraperitoneal, dose 10 mg/kg; conditions: in vivo
Procedure, shortened: (§4)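 Female NMRI mice, uninfected, single ip dose 10 mg/kg at 10 mL/kg in 1% DMSO/99% of 20% (w/v) SBEβ-CD (Captisol) in water. Tail-vein blood into K2EDTA at 0.0833, 0.25, 0.5, 1, 2, 4, 6, 8 and 24 h. Blood diluted 1:1 in water, liquid–liquid extraction with nifedipine internal standard, LC-MS/MS.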

[11] = Apparent permeability across apical to basolateral side in human Caco2 cells after 2 hrs; assay type: ADME, cell-based; conditions: caco-2, 2 h
[12] = Apparent permeability across basolateral to apical side in human Caco2 cells assessed as drug recovery after 2 hrs; assay type: ADME, cell-based; conditions: caco-2, 2 h
[13] = Tmax in NMRI mouse at 10 mg/kg, ip measured up to 6 hrs on day 1 by LC-MS/MS analysis; assay type: ADME, organism-based; conditions: in vivo
Procedure, shortened: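 Uninfected female NMRI mice given 10 mg/kg ip at 10 mL/kg in 1% DMSO/99% of 20% (w/v) SBEβ-CD in water, n=3. Tail-vein blood collected into K2EDTA at 0.0833–24 h and diluted 1:1 with water. Extracted with internal standard nifedipine and quantified by LC-MS/MS.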

[14] = AUC(0 to t) in ABT-treated NMRI mouse at 30 mg/kg, ip measured up to 6 hrs on day 1 by LC-MS/MS analysis; assay type: ADME, organism-based; parameters: route intraperitoneal, dose 30 mg/kg/day, time <=6; conditions: in vivo; procedure, shortened: as §1
[15] = Cmax in ABT-treated NMRI mouse infected with Trypanosoma brucei brucei STIB795 at 30 mg/kg, ip measured up to 6 hrs on day 1 by LC-MS/MS analysis; assay type: ADME, organism-based; parameters: route intraperitoneal, dose 30 mg/kg/day, time <=6; conditions: in vivo
Procedure, shortened: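 Female NMRI mice were infected ip with 10^4 bloodstream-form T. b. brucei STIB795. From day 3 they received ABT 50 mg/kg/day 1 h before ip dosing at 30 mg/kg/day (n=3), in a vehicle of 4% DMSO and 20% Captisol, for 5 days. Blood was sampled at 0.5, 2, 4 and 6 h on day 1. Quantitation was by LC-MS/MS after liquid–liquid extraction with nifedipine as internal standard.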

[16] = AUC (0 to t) in NMRI mouse at 10 mg/kg, ip measured up to 6 hrs on day 1 by LC-MS/MS analysis; assay type: ADME, organism-based; parameters: route intraperitoneal, dose 10 mg/kg; conditions: in vivo; procedure, shortened: as §4
[17] = AUC(0 to t) in ABT-treated NMRI mouse infected with Trypanosoma brucei brucei STIB795 at 30 mg/kg, ip measured up to 6 hrs on day 1 by LC-MS/MS analysis; assay type: ADME, organism-based; parameters: route intraperitoneal, dose 30 mg/kg/day, time <=6; conditions: in vivo; procedure, shortened: as §3

SMILES	logD [1]	Cmax [2] [µM]	Drug recovery [3] [%]	AUC [4] [ng·h/mL]	Tmax [5] [min]	Papp [6]	AUC [7] [ng·h/mL]	Tmax [8] [min]	Cmax [9] [ng/mL]	AUC [10] [ng·h/mL]	Papp [11]	Drug recovery [12] [%]	Tmax [13] [min]	AUCt [14] [ng·h/mL]	Cmax [15] [ng/mL]	AUCt [16] [ng·h/mL]	AUCt [17] [ng·h/mL]
FC(F)(F)CNc1nc(Nc2ccsc2)nc2[nH]cnc12	3.1																
Cn1nccc1Nc1nc(NCC(F)(F)F)c2nc[nH]c2n1	1.9	11.8	87	52521	30	44 10^-6 cm/s	83443	30	15767	5350	5.8 10^-6 cm/s	102	15	51799	17267	5340	77666
